In ChEMBL document CHEMBL1122809, “Improved synthesis and antitumor activity of 2-bromo-2'-deoxyadenosine” (1984):

Experiments:
L1210 [1] = experiment: Antitumor activity expressed as life span was determined against inoculated L1210 leukemia cells (1*10e5) in mice by 22.5 mg/kg dosage of compound (qd (x 3), for days 1, 4, 7,10,13,16); format: functional, Mus musculus
Outline: (§1)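 Female mice (~18 g, housed six per cage) received L1210 cells intraperitoneally on day 0. Drug was made fresh and injected at 0.01 mL/g; the stated dose is per injection. Controls received the same volume of 0.154 M NaCl. Survival was followed, with deaths assigned to tumour by necropsy or to drug toxicity by set criteria. Life span is given as mean ± SD.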

L1210 [2] = experiment: Antitumor activity expressed as life span was determined against inoculated L1210 leukemia cells (1*10e5) in mice by 45 mg/kg dosage of compound (qd (x 3), for days 1, 4, 7); format: functional, Mus musculus; outline: as §1
L1210 [3] = experiment: Antitumor activity expressed as life span was determined against inoculated L1210 leukemia cells (1*10e5) in mice by 5.6 mg/kg dosage of compound (qd (x 3), for days 1, 4, 7); format: functional, Mus musculus; outline: as §1
L1210 [4] = experiment: Antitumor activity expressed as life span was determined against inoculated L1210 leukemia cells (1*10e5) in mice by 5.6 mg/kg dosage of compound (qd (x 3), for days 1,5,9); format: functional, Mus musculus; outline: as §1
L1210 [5] = experiment: Antitumor activity expressed percentage increase in life span was determined against inoculated L1210 leukemia cells (1*10e5) in mice by 45 mg/kg dosage of compound (qd (x 3), for days 1,5,9); format: functional; settings: Mus musculus
Outline: (§2)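 L1210 cells were given intraperitoneally to female mice (~18 g). Freshly prepared drug was injected at 0.01 mL/g, dose per injection, and saline-injected controls were run. The end point was duration of survival. ILS was calculated as percent increase in mean life span over controls. Mice surviving 60 days or more counted as long-term survivors, scored as 60 days.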

L1210 [6] = experiment: Antitumor activity expressed percentage increase in life span was determined against inoculated L1210 leukemia cells (1*10e5) in mice by 5.6 mg/kg dosage of compound (qd (x 3), for days 1, 4, 7); format: functional; settings: Mus musculus; outline: as §2
L1210 [7] = experiment: Antitumor activity expressed percentage increase in life span was determined against inoculated L1210 leukemia cells (1*10e5) in mice by 5.6 mg/kg dosage of compound (qd (x 3), for days 1, 4, 7,10,13,16); format: functional; settings: Mus musculus; outline: as §2
L1210 [8] = experiment: Antitumor activity expressed percentage increase in life span was determined against inoculated L1210 leukemia cells (1*10e5) in mice by 5.6 mg/kg dosage of compound (qd (x 3), for days 1,5,9); format: functional; settings: Mus musculus; outline: as §2
L1210 [9] = experiment: Antitumor activity expressed percentage increase in life span was determined against inoculated L1210 leukemia cells (1*10e6) in mice by 11.3 mg/kg dosage of compound (qd (x 3), for days 1, 4, 7); format: functional; settings: Mus musculus; outline: as §2
L1210 [10] = experiment: Antitumor activity expressed as life span was determined against inoculated L1210 leukemia cells (1*10e6) in mice by 180 mg/kg dosage of compound (qd (x 3), for days 1, 4, 7); format: functional, Mus musculus; outline: as §1
L1210 [11] = experiment: Antitumor activity expressed as life span was determined against inoculated L1210 leukemia cells (1*10e6) in mice by 22.5 mg/kg dosage of compound (qd (x 3), for days 1, 4, 7,10,13,16); format: functional, Mus musculus; outline: as §1
L1210 [12] = experiment: Antitumor activity expressed as life span was determined against inoculated L1210 leukemia cells (1*10e6) in mice by 30 mg/kg dosage of compound (qd (x 3), for days 1- 7); format: functional, Mus musculus; outline: as §1
L1210 [13] = experiment: Antitumor activity expressed percentage increase in life span was determined against inoculated L1210 leukemia cells (1*10e5) in mice by 11.3 mg/kg dosage of compound (qd (x 3), for days 1, 4, 7,10,13,16); format: functional; settings: Mus musculus; outline: as §2
L1210 [14] = experiment: Antitumor activity expressed percentage increase in life span was determined against inoculated L1210 leukemia cells (1*10e5) in mice by 17.3 mg/kg dosage of compound (qd (x 3), for days 1,5,9); format: functional; settings: Mus musculus; outline: as §2
L1210 [15] = experiment: Antitumor activity expressed percentage increase in life span was determined against inoculated L1210 leukemia cells (1*10e5) in mice by 22.5 mg/kg dosage of compound (qd (x 3), for days 1, 4, 7,10,13,16); format: functional; settings: Mus musculus; outline: as §2
L1210 [16] = experiment: Antitumor activity expressed percentage increase in life span was determined against inoculated L1210 leukemia cells (1*10e5) in mice by 22.5 mg/kg dosage of compound (qd (x 3), for days 1,5,9); format: functional; settings: Mus musculus; outline: as §2
L1210 [17] = experiment: Antitumor activity expressed percentage increase in life span was determined against inoculated L1210 leukemia cells (1*10e5) in mice by 45 mg/kg dosage of compound (qd (x 3), for days 1, 4, 7); format: functional; settings: Mus musculus; outline: as §2
L1210 [18] = experiment: Antitumor activity expressed percentage increase in life span was determined against inoculated L1210 leukemia cells (1*10e6) in mice by 110 mg/kg dosage of compound (qd (x 3), for days 1-7); format: functional; settings: Mus musculus; outline: as §2
L1210 [19] = experiment: Antitumor activity expressed percentage increase in life span was determined against inoculated L1210 leukemia cells (1*10e6) in mice by 140 mg/kg dosage of compound (qd (x 3), for days 1, 4, 7); format: functional; settings: Mus musculus; outline: as §2
L1210 [20] = experiment: Antitumor activity expressed percentage increase in life span was determined against inoculated L1210 leukemia cells (1*10e6) in mice by 22.5 mg/kg dosage of compound (qd (x 3), for days 1, 4, 7); format: functional; settings: Mus musculus; outline: as §2
L1210 [21] = experiment: Antitumor activity expressed percentage increase in life span was determined against inoculated L1210 leukemia cells (1*10e6) in mice by 22.5 mg/kg dosage of compound (qd (x 3), for days 1, 4, 7,10,13,16); format: functional; settings: Mus musculus; outline: as §2
L1210 [22] = experiment: Antitumor activity expressed percentage increase in life span was determined against inoculated L1210 leukemia cells (1*10e6) in mice by 5.6 mg/kg dosage of compound (qd (x 3), for days 1, 4, 7); format: functional; settings: Mus musculus; outline: as §2
L1210 [23] = experiment: Antitumor activity expressed percentage increase in life span was determined against inoculated L1210 leukemia cells (1*10e6) in mice by 90 mg/kg dosage of compound (qd (x 3), for days 1, 4, 7); format: functional; settings: Mus musculus
Outline: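 Female mice of about 18 g (BDF1, DBA/2 or C57Bl/6 stocks used) were inoculated intraperitoneally with 1 × 10^6 L1210 cells. Freshly prepared drug was given once daily from about 24 h after inoculation at 0.01 mL/g, with the dose stated per injection. Controls received 0.154 M NaCl, and groups held 6 mice. %ILS was taken from mean survival, with mice alive at 60 days or more counted as 60 days.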

L1210 [24] = experiment: Antitumor activity expressed as life span was determined against inoculated L1210 leukemia cells (1*10e6) in mice by 5.6 mg/kg dosage of compound (qd (x 3), for days 1, 4, 7,10,13,16); format: functional, Mus musculus; outline: as §1
L1210 [25] = experiment: Antitumor activity expressed as life span was determined against inoculated L1210 leukemia cells (1*10e6) in mice by 50 mg/kg dosage of compound (qd (x 3), for days 1- 7); format: functional, Mus musculus; outline: as §1
B16 melanoma (mouse) = experiment: Antitumor activity was evaluated by measuring mean life span in tumor (B16 melanoma) inoculated mice at 22.5 mg/kg (qd3hx8),days 1,4,7,10,13,16

## Nc1nc(Br)nc2c1ncn2[C@H]1C[C@H](O)[C@@H](CO)O1
L1210 [1]
  Life span: 20.67 days
L1210 [2]
  Life span: 37.92 days
L1210 [3]
  Life span: 11.75 days
L1210 [4]
  Life span: 12.36 days
L1210 [5]
  ILS at 45 mg/kg: 387%
L1210 [6]
  ILS at 5.6 mg/kg: 60%
L1210 [7]
  ILS at 5.6 mg/kg: 45%
L1210 [8]
  ILS at 5.6 mg/kg: 59%
L1210 [9]
  ILS at 11.3 mg/kg: 104%
L1210 [10]
  Life span: 5 days
L1210 [11]
  Life span: 16.08 days
L1210 [12]
  Life span: 7.67 days
L1210 [13]
  ILS at 11.3 mg/kg: 128%
L1210 [14]
  ILS at 17.3 mg/kg: 81%
L1210 [15]
  ILS at 22.5 mg/kg: 153%
L1210 [16]
  ILS at 22.5 mg/kg: 176%
L1210 [17]
  ILS at 45 mg/kg: 417%
L1210 [18]
  ILS at 110 mg/kg: 0%
L1210 [19]
  ILS at 140 mg/kg: 26%
L1210 [20]
  ILS at 22.5 mg/kg: 137%
L1210 [21]
  ILS at 22.5 mg/kg: 127%
L1210 [22]
  ILS at 5.6 mg/kg: 75%
L1210 [23]
  ILS at 90 mg/kg: 11%
L1210 [24]
  Life span: 10.5 days
L1210 [25]
  Life span: 9 days
B16 melanoma (mouse)
  Life span: 19.22 days
